In ChEMBL document CHEMBL5678818, “Discovery of potent SOS1 inhibitors that block RAS activation via disruption of the RAS-SOS1 interaction” (Proc Natl Acad Sci U S A, 2019):
Activity calls are given as the source filed them. The rule behind the calls is not given here.

Assays:
[1] = system: Tyrosine-protein kinase ABL1 (Homo sapiens), P00519 [Y253F]; experiment: Inhibition of phosphorylated ABL1 Y253F mutant (unknown origin) assessed as residual activity at 100 nM by KINOMEscan analysis relative to control
[2] = species: Homo sapiens; experiment: Inhibition of ACVR1 (unknown origin) assessed as residual activity at 100 nM by KINOMEscan analysis relative to control
[3] = biological target: Cyclin-dependent kinase-like 1 (Homo sapiens) (UniProt Q00532); experiment: Inhibition of CDKL1 (unknown origin) assessed as residual activity at 100 nM by KINOMEscan analysis relative to control
Cyclin-dependent kinase-like 1 (Homo sapiens), sequence (Q00532 whole entry): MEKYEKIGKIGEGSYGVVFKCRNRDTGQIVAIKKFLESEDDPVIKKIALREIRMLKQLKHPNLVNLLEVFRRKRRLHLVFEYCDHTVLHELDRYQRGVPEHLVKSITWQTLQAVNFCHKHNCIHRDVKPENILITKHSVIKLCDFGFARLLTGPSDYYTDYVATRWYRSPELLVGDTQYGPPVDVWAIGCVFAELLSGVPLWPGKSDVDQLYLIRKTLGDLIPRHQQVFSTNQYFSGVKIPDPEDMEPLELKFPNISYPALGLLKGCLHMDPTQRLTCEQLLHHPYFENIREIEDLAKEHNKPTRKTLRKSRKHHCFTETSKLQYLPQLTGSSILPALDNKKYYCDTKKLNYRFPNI

[4] = biological target: T1, Hormonally up-regulated neu tumor-associated kinase (Homo sapiens) (UniProt P57058); experiment: Inhibition of HUNK (unknown origin) assessed as residual activity at 100 nM by KINOMEscan analysis relative to control
T1 sequence (whole entry): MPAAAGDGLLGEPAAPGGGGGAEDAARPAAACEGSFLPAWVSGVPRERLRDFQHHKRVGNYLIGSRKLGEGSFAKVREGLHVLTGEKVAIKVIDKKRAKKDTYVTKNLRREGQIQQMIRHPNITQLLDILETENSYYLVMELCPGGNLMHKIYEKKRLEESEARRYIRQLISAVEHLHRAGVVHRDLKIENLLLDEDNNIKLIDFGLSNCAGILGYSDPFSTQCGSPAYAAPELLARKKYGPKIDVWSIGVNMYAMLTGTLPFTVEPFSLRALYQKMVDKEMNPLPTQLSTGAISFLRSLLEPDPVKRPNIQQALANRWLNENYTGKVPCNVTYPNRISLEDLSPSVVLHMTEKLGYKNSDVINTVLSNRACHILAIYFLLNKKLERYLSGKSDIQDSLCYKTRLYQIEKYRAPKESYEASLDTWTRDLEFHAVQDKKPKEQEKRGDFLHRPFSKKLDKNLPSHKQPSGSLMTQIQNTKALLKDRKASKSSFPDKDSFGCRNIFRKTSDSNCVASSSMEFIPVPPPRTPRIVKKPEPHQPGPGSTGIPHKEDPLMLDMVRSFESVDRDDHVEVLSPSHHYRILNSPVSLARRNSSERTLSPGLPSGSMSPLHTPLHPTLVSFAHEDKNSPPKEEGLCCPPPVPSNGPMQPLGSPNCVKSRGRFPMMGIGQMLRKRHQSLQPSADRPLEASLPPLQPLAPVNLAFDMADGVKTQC

[5] = biological target: T2, Interleukin-1 receptor-associated kinase 3 (Homo sapiens) (UniProt Q9Y616); experiment: Inhibition of IRAK3 (unknown origin) assessed as residual activity at 100 nM by KINOMEscan analysis relative to control
T2 sequence (whole entry): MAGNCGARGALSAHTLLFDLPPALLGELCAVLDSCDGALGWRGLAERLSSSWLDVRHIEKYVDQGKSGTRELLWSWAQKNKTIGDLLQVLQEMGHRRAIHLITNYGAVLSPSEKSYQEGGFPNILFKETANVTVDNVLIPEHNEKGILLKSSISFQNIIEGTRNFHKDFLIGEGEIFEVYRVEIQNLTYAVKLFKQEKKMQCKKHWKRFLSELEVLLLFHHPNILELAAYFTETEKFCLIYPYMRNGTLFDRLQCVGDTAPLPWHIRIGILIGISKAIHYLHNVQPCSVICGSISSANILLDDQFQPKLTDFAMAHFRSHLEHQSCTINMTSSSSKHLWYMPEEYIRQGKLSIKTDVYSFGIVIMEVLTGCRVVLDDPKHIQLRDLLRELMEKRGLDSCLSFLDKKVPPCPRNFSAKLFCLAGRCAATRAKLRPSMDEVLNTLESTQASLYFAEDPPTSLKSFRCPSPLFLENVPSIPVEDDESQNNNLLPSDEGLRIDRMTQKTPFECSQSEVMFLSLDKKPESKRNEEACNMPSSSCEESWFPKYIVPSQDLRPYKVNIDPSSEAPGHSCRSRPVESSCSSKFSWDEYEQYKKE

[6] = biological target: T3, Mitogen-activated protein kinase kinase kinase kinase 3 (Homo sapiens) (UniProt Q8IVH8); experiment: Inhibition of MAP4K3 (unknown origin) assessed as residual activity at 100 nM by KINOMEscan analysis relative to control
T3 sequence (whole entry): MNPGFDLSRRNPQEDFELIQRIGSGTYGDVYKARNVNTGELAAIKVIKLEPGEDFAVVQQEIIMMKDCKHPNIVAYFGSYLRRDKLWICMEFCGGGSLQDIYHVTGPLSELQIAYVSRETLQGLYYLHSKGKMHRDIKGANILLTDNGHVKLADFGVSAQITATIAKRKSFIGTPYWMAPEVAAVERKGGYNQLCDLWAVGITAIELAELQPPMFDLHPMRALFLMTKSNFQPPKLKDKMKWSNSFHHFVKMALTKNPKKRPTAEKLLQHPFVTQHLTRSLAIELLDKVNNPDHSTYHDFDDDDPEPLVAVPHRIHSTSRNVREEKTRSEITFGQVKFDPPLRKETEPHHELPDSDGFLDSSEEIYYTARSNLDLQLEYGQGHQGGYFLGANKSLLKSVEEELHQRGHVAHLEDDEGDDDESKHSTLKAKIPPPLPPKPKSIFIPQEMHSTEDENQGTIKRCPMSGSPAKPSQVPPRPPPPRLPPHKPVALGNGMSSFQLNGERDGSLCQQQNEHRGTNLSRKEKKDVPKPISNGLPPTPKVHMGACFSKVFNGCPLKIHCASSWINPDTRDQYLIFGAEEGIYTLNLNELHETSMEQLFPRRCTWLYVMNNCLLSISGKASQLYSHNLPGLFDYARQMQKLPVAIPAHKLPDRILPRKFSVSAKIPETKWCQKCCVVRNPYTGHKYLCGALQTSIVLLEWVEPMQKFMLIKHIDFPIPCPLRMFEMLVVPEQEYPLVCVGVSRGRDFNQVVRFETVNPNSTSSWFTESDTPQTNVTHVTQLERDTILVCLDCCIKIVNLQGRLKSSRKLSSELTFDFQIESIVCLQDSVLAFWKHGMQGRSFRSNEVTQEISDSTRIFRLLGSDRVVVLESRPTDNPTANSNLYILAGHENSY

[7] = biological target: Mitogen-activated protein kinase kinase kinase kinase 5 (Homo sapiens) (UniProt Q9Y4K4); experiment: Inhibition of MAP4K5 (unknown origin) assessed as residual activity at 100 nM by KINOMEscan analysis relative to control
Mitogen-activated protein kinase kinase kinase kinase 5 (Homo sapiens), sequence (Q9Y4K4 whole entry, looked up): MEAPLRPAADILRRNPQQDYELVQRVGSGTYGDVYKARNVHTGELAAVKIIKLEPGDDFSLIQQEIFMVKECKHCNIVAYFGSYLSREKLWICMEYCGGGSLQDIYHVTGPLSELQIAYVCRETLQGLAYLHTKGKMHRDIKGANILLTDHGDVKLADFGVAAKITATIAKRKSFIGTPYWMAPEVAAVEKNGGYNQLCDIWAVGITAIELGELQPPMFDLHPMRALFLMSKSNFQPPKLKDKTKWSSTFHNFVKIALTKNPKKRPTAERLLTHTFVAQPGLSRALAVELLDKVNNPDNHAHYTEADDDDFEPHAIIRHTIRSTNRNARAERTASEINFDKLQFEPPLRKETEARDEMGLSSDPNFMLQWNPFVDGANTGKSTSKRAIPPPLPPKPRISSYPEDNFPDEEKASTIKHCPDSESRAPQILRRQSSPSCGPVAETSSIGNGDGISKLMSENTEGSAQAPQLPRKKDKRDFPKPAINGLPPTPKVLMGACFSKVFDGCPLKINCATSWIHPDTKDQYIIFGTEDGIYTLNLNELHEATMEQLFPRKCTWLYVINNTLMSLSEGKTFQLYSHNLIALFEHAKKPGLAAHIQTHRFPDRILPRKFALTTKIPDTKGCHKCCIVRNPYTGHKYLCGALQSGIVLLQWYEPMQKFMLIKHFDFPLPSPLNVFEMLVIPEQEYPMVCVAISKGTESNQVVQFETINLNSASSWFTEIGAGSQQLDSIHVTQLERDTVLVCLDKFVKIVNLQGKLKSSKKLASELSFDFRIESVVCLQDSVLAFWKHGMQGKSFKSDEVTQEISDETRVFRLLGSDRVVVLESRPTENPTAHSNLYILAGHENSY

[8] = biological target: Proto-oncogene tyrosine-protein kinase Src (Homo sapiens) (UniProt P12931); experiment: Inhibition of SRC (unknown origin) assessed as residual activity at 100 nM by KINOMEscan analysis relative to control
Proto-oncogene tyrosine-protein kinase Src (Homo sapiens), sequence (P12931 2-536 limits assumed): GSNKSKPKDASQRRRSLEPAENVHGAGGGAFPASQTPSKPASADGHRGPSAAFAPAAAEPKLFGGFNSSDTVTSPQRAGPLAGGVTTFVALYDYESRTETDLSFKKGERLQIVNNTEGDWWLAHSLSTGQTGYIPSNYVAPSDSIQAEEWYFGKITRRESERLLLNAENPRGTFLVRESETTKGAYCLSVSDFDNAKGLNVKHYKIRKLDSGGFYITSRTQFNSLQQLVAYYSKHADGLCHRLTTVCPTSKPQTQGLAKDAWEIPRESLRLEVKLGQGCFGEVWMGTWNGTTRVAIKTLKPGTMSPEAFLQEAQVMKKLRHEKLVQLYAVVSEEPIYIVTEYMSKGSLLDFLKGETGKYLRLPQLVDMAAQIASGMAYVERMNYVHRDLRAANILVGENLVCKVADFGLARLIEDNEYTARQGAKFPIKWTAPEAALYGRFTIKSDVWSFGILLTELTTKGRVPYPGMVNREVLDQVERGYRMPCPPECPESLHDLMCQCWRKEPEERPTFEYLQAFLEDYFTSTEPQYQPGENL

[9] = biological target: STE20/SPS1-related proline-alanine-rich protein kinase (Homo sapiens) (UniProt Q9UEW8); experiment: Inhibition of STK39 (unknown origin) assessed as residual activity at 100 nM by KINOMEscan analysis relative to control
[10] = system: Calu-1; experiment: Effect on total ERK level in human Calu-1 cells incubated for 24 hrs by HTRF analysis; type: functional, cell-based
Outline: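 Calu-1 cells carry two KRAS G12C alleles and were sourced from CLS. Total and pERK levels were both analyzed after compound treatment.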

Row | Structure (SMILES) | Activity [1] | Activity [2] | Activity [3] | Activity [4] | Activity [5] | Activity [6] | Activity [7] | Activity [8] | Activity [9] | Activity [10]
1 | COc1cc2ncnc(N[C@H](C)c3cccc4ccccc34)c2cc1OC | 98% | 83% | 70% | 91% | 100% | 85% | 87% | 90% | 93% | 
2 | CNCc1ccccc1-c1csc([C@@H](C)Nc2nc(C)nc3cc(OC)c(OC)cc23)c1 [BAY-293] |  |  |  |  |  |  |  |  |  | inactive
